One may read the fraction unbound as the share of the substance not bound to proteins or other matrix. By EC50 is commonly meant the concentration that produces a half-maximal response. For orientation: bioavailability means the share of a dose that reaches the circulation, judged against a reference dose that is usually intravenous. Lower therefore signals little systemic uptake.

We go through three compounds from ChEMBL document CHEMBL4823260, “From High-Throughput Screening to Target Validation: Benzo[d]isothiazoles as Potent and Selective Agonists of Human Transient Receptor Potential Cation Channel Subfamily M Member 5 Possessing In Vivo Gastrointestinal Prokinetic Activity in Rodents” (J Med Chem, 2021).

Series [1] can be described thus: Protein binding in rat plasma assessed as unbound fraction measured after 5 hrs by equilibrium dialysis based HPLC/UPLC-MS/MS analysis. Format: ADME, cell-free.
Series [2] addresses Transient receptor potential cation channel subfamily M member 8 (Homo sapiens, UniProt Q7Z2W7). Nature of the series: Agonist activity at human TRPM8 expressed in HEK cells assessed as increase in menthol-induced intracellular calcium level measured after 1 hr by FLIPR assay. Format: cell-based. The method in brief:
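HEK cells with stable hTRPM8, 20,000/well on poly-D-lysine plates 24 h ahead. Loaded with calcium-6 dye and 2.5 mM probenecid, 1 h at 37 °C then 1 h at rt. First-addition calcium rise scaled to (−)menthol 100 μM final (100% control); pEC50 derived from the concentration–response. Final DMSO 0.5%; assay at rt.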
For orientation: Calcium flux is commonly read through the fluorescence of an indicator in the cells.

The target of series [3] is T1, Transient receptor potential cation channel subfamily M member 5 (Homo sapiens, UniProt Q9NZQ8).
T1 sequence (Q9NZQ8 whole entry): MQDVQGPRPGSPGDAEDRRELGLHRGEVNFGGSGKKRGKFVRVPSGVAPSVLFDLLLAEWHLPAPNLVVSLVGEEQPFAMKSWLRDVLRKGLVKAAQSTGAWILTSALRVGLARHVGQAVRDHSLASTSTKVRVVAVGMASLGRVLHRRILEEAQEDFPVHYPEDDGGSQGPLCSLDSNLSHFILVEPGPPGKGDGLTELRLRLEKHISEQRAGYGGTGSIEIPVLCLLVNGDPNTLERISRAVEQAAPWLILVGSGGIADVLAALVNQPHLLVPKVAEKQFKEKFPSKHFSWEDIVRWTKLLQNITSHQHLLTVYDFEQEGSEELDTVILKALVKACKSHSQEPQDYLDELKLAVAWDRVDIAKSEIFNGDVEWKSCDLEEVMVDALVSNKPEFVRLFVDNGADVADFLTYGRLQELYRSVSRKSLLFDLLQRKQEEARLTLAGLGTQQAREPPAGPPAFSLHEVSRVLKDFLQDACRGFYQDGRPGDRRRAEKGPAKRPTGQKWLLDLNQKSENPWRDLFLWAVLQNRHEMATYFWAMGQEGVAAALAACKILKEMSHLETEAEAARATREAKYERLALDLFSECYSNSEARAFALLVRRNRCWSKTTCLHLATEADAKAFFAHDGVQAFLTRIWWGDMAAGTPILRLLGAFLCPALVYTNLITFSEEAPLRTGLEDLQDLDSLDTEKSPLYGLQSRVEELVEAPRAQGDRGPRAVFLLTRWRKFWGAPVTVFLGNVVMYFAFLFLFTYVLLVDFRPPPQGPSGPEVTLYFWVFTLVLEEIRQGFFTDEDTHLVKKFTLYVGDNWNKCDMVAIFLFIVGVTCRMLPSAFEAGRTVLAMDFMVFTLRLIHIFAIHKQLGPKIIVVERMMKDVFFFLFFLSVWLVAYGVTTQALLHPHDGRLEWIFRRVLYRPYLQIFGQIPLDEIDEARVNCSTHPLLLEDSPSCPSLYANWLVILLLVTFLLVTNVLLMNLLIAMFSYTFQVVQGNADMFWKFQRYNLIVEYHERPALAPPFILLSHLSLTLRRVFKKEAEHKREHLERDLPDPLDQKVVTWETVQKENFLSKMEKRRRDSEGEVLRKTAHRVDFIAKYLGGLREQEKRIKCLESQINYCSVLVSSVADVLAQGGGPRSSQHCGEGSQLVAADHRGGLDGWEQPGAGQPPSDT
The series is described as follows: Agonist activity at human TRPM5 expressed in CHO-K1 cells maintained at 80 mV final holding potential by syncroPatch assay. The format is cell-based. The method in brief: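 SyncroPatch 384 whole-cell recording at rt on CHO-K1 cells stably expressing human or mouse TRPM5. Intracellular solution had 2 mM Na-ATP and 5 μM free Ca2+. Cumulative doses 0.03–31.6 μM in 0.5% DMSO, 150 s each after 180 s vehicle. Current measured at the end of the +80 mV step, normalized to vehicle; pEC50 is the mean of ≥2 independent experiments.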

Series [4] in a line: Oral bioavailability in CD-1 mouse at 10 mg/kg measured up to 24 hrs. Format: ADME, organism-based. The settings on record: in vivo.
Series [5] in a line: Clast in CD-1 mouse at 1 mg/kg, iv measured up to 24 hrs. The format is ADME, organism-based. Conditions: in vivo, read-out: Clast.
Series [6] in a line: Protein binding in mouse plasma assessed as unbound fraction measured after 5 hrs by equilibrium dialysis based HPLC/UPLC-MS/MS analysis. Format: ADME, cell-free.
The subject of series [7] is Mus musculus. The series is described as follows: Gastroprokinetic activity in CD-1 mouse assessed as stimulation of gastrointestinal motility by measuring fecal number at 10 mg/kg, po measured after 6 hrs (reference value: 20.1 +/-1.4). The format is functional.
Series [8] concerns Mus musculus. The series is described as follows: Gastroprokinetic activity in CD-1 mouse assessed as stimulation of gastrointestinal motility by measuring fecal number at 1 mg/kg, po measured after 2 hrs (reference value: 5.3 +/-0.7). The format is functional.
For series [9], the system named is Mus musculus. The series is described as follows: Gastroprokinetic activity in CD-1 mouse assessed as stimulation of gastrointestinal motility by measuring total fecal weight at 1 mg/kg, po measured after 2 hrs (reference value: 0.13 +/-0.02 g). Format: functional.
Series [10] is described as follows: Drug concentration in C57BL6 mouse colon at 100 mg/kg, po administered as single dose measured after 6 hrs by LC-MS/MS analysis. Format: ADME, organism-based. Conditions: read-out: Ct. A digest of the protocol: (§1)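 Single oral dose of 1, 3 or 100 mg/kg in mouse. Plasma (ng/mL) and colon and ileum (ng/g) exposure sampled at 6, 24 and 48 h, and at 72 h for the top dose; mean values reported.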

Series [11] concerns Mus musculus. Nature of the series: Gastroprokinetic activity in CD-1 mouse assessed as stimulation of gastrointestinal motility by measuring fecal number at 10 mg/kg, po measured after 3 hrs (reference value: 9.1 +/-1.1). The format is functional.
Series [12] relates to Mus musculus. The series is described as follows: Gastroprokinetic activity in CD-1 mouse assessed as stimulation of gastrointestinal motility by measuring total fecal weight at 10 mg/kg, po measured after 3 hrs (reference value: 0.21 +/-0.03 g).
A short description of series [13]: Drug concentration in C57BL6 mouse colon at 100 mg/kg, po administered as single dose measured after 24 hrs by LC-MS/MS analysis. Format: ADME, organism-based. Conditions: read-out: Ct. A digest of the protocol: as §1
Series [14] deals with Mus musculus. Nature of the series: Gastroprokinetic activity in CD-1 mouse assessed as stimulation of gastrointestinal motility by measuring fecal number at 100 mg/kg, po measured after 1 hrs (reference value: 3 +/-0.8). The format is functional.
Series [15] in a line: Drug concentration in C57BL6 mouse colon at 100 mg/kg, po administered as single dose measured after 72 hrs by LC-MS/MS analysis. Format: ADME, organism-based. The method in brief:
as §1

Series [16] in a line: Drug concentration in C57BL6 mouse plasma at 100 mg/kg, po administered as single dose measured after 24 to 72 hrs by LC-MS/MS analysis. The format is ADME, organism-based. Conditions: in vivo, time 24-72 hrs. The method in brief:
as §1

Series [17] in a line: Drug concentration in C57BL6 mouse plasma at 1 mg/kg, po administered as single dose measured after 6 to 48 hrs by LC-MS/MS analysis. The format is ADME, organism-based. Conditions: in vivo, time 6-48 hrs. A digest of the protocol: as §1
Series [18] can be described thus: Effect on locomotor activity in CD-1 mouse at 1 to 100 mg/kg, po measured up to 6 hrs. Format: organism-based. The settings on record: in vivo, dose 1-100 mg/kg.

Chain of Transient receptor potential cation channel subfamily M member 8 (Q7Z2W7 whole entry): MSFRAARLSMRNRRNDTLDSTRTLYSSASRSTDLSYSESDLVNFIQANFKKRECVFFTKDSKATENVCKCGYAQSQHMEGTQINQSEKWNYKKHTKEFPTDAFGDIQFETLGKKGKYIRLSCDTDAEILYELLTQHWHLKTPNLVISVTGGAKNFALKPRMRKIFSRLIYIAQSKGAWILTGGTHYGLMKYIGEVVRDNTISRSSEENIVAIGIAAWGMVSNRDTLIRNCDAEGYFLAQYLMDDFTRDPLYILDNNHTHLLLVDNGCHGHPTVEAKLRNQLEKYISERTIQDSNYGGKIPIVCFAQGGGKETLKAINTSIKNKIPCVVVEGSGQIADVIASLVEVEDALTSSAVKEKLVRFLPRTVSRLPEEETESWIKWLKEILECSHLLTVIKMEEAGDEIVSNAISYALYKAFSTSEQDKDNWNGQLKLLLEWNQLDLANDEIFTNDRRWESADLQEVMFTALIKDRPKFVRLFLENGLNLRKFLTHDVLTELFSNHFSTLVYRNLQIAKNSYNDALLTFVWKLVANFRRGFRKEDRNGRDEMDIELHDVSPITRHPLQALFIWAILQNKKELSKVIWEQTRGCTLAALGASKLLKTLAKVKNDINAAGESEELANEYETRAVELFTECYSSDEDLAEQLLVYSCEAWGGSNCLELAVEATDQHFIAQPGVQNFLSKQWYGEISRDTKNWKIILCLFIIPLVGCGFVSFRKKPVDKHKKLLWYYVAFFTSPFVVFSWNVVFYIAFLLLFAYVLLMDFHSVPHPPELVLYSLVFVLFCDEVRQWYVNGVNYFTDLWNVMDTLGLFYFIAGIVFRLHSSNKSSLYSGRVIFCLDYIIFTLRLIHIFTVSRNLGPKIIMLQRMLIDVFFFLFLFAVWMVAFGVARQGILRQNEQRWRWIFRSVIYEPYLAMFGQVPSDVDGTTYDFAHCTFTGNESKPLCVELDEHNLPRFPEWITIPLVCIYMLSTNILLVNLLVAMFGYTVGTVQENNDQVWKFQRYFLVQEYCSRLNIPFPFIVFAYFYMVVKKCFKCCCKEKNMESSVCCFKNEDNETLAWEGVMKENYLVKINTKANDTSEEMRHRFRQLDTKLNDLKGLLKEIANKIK

As to `Clc1cnc(CNc2ccc3sncc3c2)s1`, in series [1], the fraction unbound at 5 h is under 0.01. The half-maximal effective concentration (EC50) in [2] was over 15.8 µM; in series [3] it was 0.0891 µM.
`Clc1cnc(CNc2ccc3cnsc3c2)s1` had a bioavailability in [4] of 1.54%. For the same compound, in series [5], the concentration at 24 h stood at 2.99 ng/mL. The concentration giving a half-maximal response (EC50) in [2] is over 15.8 µM; in series [3] it was 0.0437 µM. Besides, the fraction unbound at 5 h in series [6] was under 0.01.
Take `Clc1cnc(CNc2cc3sncc3cc2Cl)s1`: the Activity with Mus musculus [7] worked out at 18.5; in the series on Mus musculus [8], 7.5; in the series on Mus musculus [9] it was 0.15 g; in the series on Mus musculus [11], 10.3; in the series on Mus musculus [12], 0.23 g; with Mus musculus [14], 4. For the same compound, the Activity result in series [18] was “Non-Toxic”. Further, the concentration at 6 h in [10] came to 2620 ng/g. Moreover, the concentration at 24 h in series [13] was 164 ng/g. Moreover, the EC50 in [2] was over 15.8 µM; in [3] it was 0.00794 µM. Besides, the fraction unbound at 5 h in series [6] was under 0.01. The concentration at 72 h in [15] is under 20 ng/mL. The Cp in series [16] and in series [17] was under 20 ng/mL in each case.
